Series [1] deals with RAW264.7. Nature of the series: Immunosuppressive activity in mouse RAW264.7 cells assessed as inhibition of LPS-induced nitric oxide production incubated for 24 hrs by Griess method. Format: functional. The essentials: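 Murine macrophage-like RAW264.7 cells were activated with LPS. Control wells (LPS only) and blank wells (cells only) each received 0.1% DMSO vehicle.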
(The Griess reaction detects nitrite, a stable product of nitric oxide.)

Series [2] deals with T1, Nitric oxide synthase, inducible (Mus musculus, UniProt P29477).
T1 sequence (P29477 whole entry): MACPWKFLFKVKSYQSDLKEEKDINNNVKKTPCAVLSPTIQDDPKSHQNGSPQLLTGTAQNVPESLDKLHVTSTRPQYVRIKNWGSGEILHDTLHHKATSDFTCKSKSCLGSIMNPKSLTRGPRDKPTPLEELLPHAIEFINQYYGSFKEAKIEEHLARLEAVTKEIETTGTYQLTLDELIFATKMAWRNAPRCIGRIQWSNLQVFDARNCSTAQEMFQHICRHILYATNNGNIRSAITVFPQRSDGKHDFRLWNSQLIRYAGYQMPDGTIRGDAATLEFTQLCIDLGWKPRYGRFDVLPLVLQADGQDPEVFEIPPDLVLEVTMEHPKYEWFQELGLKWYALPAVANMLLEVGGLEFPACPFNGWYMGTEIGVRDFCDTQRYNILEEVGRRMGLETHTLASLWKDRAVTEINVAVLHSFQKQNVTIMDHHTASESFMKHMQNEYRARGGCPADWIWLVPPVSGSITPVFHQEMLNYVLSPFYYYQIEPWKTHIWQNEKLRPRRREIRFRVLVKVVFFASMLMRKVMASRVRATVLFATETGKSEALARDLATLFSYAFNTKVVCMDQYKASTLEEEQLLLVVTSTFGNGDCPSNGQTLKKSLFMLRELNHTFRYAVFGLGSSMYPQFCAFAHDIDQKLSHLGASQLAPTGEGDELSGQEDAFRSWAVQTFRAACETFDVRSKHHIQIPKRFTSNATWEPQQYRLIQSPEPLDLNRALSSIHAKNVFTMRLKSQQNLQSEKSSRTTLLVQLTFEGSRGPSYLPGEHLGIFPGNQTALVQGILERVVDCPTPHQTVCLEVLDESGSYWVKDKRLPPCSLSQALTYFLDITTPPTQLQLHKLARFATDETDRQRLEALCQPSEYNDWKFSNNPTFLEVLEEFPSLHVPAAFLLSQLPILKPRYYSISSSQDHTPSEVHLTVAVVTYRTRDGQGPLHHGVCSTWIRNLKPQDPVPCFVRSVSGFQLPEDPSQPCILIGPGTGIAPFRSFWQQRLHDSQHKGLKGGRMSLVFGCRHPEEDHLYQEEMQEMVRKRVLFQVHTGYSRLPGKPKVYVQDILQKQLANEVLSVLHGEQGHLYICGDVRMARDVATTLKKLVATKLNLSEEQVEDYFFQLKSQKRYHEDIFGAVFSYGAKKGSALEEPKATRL
Description: Inhibition of iNOS in mouse RAW264.7 cells assessed as conversion of L-citrulline to L-arginine incubated for 30 mins by scintillation counting. Format: cell-based. The conditions noted are these: in the assay text read “conversion of L-arginine to L-citrulline” for “conversion of L-citrulline to L-arginine”. The essentials:
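Crude enzyme was the supernatant of collected RAW264.7 cells, adjusted to 50 mM Tris and 100 µM dithiothreitol final. Enzyme was incubated 30 min with NADPH, compound, L-[3H]-arginine (10 µCi/mL stock) and Tris pH 7.5. The reaction was stopped with 0.1 M buffer pH 5.0 containing 2 mM EDTA and 2 mM EGTA, then stirred 5 min with Dowex 50W-8X. L-[3H]-citrulline in the supernatant was read by scintillation counting.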

For series [3], the system named is RAW264.7. Description: Inhibition of iNOS mRNA expression in mouse RAW264.7 cells by RT-PCR. In kind it is functional, cell-based.
Series [4] relates to RAW264.7. Description: Acute toxicity in mouse RAW264.7 cells assessed as OD540 absorbance incubated for 24 hrs by MTT assay. Format: cell-based. The settings on record: raw264.7, 24 h. The gist of the method:
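RAW264.7 cells kept in DMEM with 5% FBS, 100 U/mL penicillin and streptomycin, at 37 °C in humidified 5% CO2. Compounds were added at the indicated concentrations for 24 h. MTT reagent (5 mg/mL stock) was then added for 4 h, supernatants were aspirated and formazan crystals were dissolved for reading. Control and blank wells received 0.1% DMSO.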
A general note: Formazan colour is commonly taken as a measure of viable cells.

Each structure is given as a SMILES string. The source made the active and inactive calls. No cut-off for these calls is given here.

What is called IC50 is the midpoint of a concentration-inhibition curve. Consider `c1cncc(-c2nnc(-c3ccc4c(c3)OCCO4)o2)c1`, for which the “inhibition (INH)” value in the series with RAW264.7 [1] was found to be 37.66%. In series [2], the half-maximal inhibitory concentration (IC50) was 50 nM. Further, the inhibition result with RAW264.7 [3] was “Active”. Also, the deltaA in the series with RAW264.7 [4] amounted to 1.31.

Consider `COc1cc(-c2nnc(-c3ccc4c(c3)OCCO4)o2)cc(OC)c1OC`, for which, in the series on RAW264.7 [1], the “inhibition (INH)” value turned out to be 20.03%. Also, the IC50 in series [2] was 120 nM. Moreover, in the series on RAW264.7 [3], the inhibition result was “inactive”. Further, the deltaA in the series with RAW264.7 [4] stood at 1.02.

For `Clc1ccc(OCc2nnc(-c3ccc4c(c3)OCCO4)o2)cc1`, the “inhibition (INH)” value with RAW264.7 [1] is 10.49%. Besides, the IC50 in series [2] turned out to be 2160 nM. In addition, in the series with RAW264.7 [4], the deltaA was found to be 0.89.

With `c1ccc(OCc2nnc(-c3ccc4c(c3)OCCO4)o2)cc1`, the “inhibition (INH)” value with RAW264.7 [1] is on record as 6.98%. Also, the deltaA in the series on RAW264.7 [4] is 0.36.

Take `c1ccc(CCc2nnc(-c3ccc4c(c3)OCCO4)o2)cc1`: the “inhibition (INH)” value in the series on RAW264.7 [1] was determined as 3.71%. In addition, in the series with RAW264.7 [4], the deltaA is on record as 0.1.

Consider `C(=C\c1nnc(-c2ccc3c(c2)OCCO3)o1)/c1ccccc1`, for which, in the series on RAW264.7 [1], the “inhibition (INH)” value came to 25.54%. Besides, the IC50 in series [2] is 90 nM. Further, the inhibition result with RAW264.7 [3] was “inactive”. Further, the deltaA with RAW264.7 [4] is 1.15.

For `Brc1ccc(Cc2nnc(-c3ccc4c(c3)OCCO4)o2)cc1`, the “inhibition (INH)” value in the series on RAW264.7 [1] was -8.53%. In the series with RAW264.7 [4], the deltaA worked out at 0.99.

In the case of `Clc1ccc(Cc2nnc(-c3ccc4c(c3)OCCO4)o2)cc1`, the “inhibition (INH)” value with RAW264.7 [1] is 28.11%. Further, in the series with RAW264.7 [4], the deltaA is recorded as 0.63.

`COc1cccc(Cc2nnc(-c3ccc4c(c3)OCCO4)o2)c1`: in the series with RAW264.7 [1], the “inhibition (INH)” value is given as 21.66%. For the same compound, in the series on RAW264.7 [4], the deltaA came to 0.76.

As to `Brc1cncc(-c2nnc(-c3ccc4c(c3)OCCO4)o2)c1`, the “inhibition (INH)” value in the series on RAW264.7 [1] is -42.39%. In addition, in the series on RAW264.7 [4], the deltaA is recorded as 1.22.

Turning to `O=[N+]([O-])c1ccc(-c2nnc(-c3ccc4c(c3)OCCO4)o2)cc1`, the “inhibition (INH)” value in the series with RAW264.7 [1] was 1.34%. The deltaA in the series on RAW264.7 [4] is given as 0.57.

Consider `c1ccc(Cc2nnc(-c3ccc4c(c3)OCCO4)o2)cc1`, for which the “inhibition (INH)” value in the series on RAW264.7 [1] was -3.63%. The deltaA in the series on RAW264.7 [4] was determined as 0.45.

Consider `Clc1ccccc1-c1nnc(-c2ccc3c(c2)OCCO3)o1`, for which the “inhibition (INH)” value in the series with RAW264.7 [1] was -57.48%. Also, in the series on RAW264.7 [4], the deltaA was 1.45.

For the compound `c1ccc(-c2nnc(-c3ccc4c(c3)OCCO4)o2)cc1`, the “inhibition (INH)” value with RAW264.7 [1] turned out to be 5.08%. Further, the IC50 in series [2] was 2350 nM. The deltaA in the series on RAW264.7 [4] turned out to be 1.5.

Regarding `Clc1cccc(Cc2nnc(-c3ccc4c(c3)OCCO4)o2)c1`, the “inhibition (INH)” value with RAW264.7 [1] is 23.7%. Also, in the series with RAW264.7 [4], the deltaA is on record as 0.2.

On to `O=[N+]([O-])c1cccc(-c2nnc(-c3ccc4c(c3)OCCO4)o2)c1`, for which, in the series on RAW264.7 [1], the “inhibition (INH)” value is recorded as -33.82%. In the series with RAW264.7 [4], the deltaA was 0.73.

For the compound `Cc1ccccc1-c1nnc(-c2ccc3c(c2)OCCO3)o1`, the “inhibition (INH)” value in the series with RAW264.7 [1] was found to be 21.58%. Further, the IC50 in series [2] came to 100 nM. Besides, in the series with RAW264.7 [3], the inhibition entry is “inactive”. Further, in the series with RAW264.7 [4], the deltaA was 1.03.

For `O=[N+]([O-])c1ccccc1-c1nnc(-c2ccc3c(c2)OCCO3)o1`, in the series on RAW264.7 [1], the “inhibition (INH)” value is recorded as 3.65%. Further, in the series on RAW264.7 [4], the deltaA is 0.3.

For the origin of these results see ChEMBL document CHEMBL1811790, “Oxadiazole derivatives containing 1,4-benzodioxan as potential immunosuppressive agents against RAW264.7 cells” (Bioorg Med Chem, 2011).
